Compound activity: PubChem BioAssay, The Scripps Research Institute Molecular Screening Center
The list is not random: actives were taken first. Their share in the collection is about 4.7%.
GAA850 FXN act = increases GAA850 frataxin promoter reporter activity. HEK293 lucGAA850 FXN promoter luciferase reporter, 24 h; percent of 10 µM SAHA response. activation, % at 6 µM. hit rate 0.56% among 360,000. AID 540364;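 active = activation above the average of all compounds screened plus 3 SD, cutoff fixed separately per campaign, cut at about 7.5% in these data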
m5-HT2A agonist = mouse HTR2A agonism via beta-arrestin recruitment. CHO-K1 mHTR2A beta-arrestin complementation, luminescence; percent of 30 µM serotonin response. activation, % at 7.6 µM. hit rate 0.66% among 360,000. P35363;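 active = activation above a run cutoff, the mean activation of all tested compounds plus 3 SD, cut at about 14% in these data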
MC4R antagonist = antagonists of human melanocortin 4 receptor (MC4R); hit rate 0.48% among 360,000; P32245; MC4R-expressing cells, MTII-stimulated cAMP, LANCE TR-FRET; inhibition, % at 6.5 µM;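 active = inhibition above its plate's cutoff, the mean of tested wells on that plate plus 3 SD, cut at about 29% in these data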
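material = U2OS cells stably expressing human melanocortin 4 receptor (MC4R) | also added = Melanotan II challenge | dosing = single nominal compound dose of 6.5 µM | detection = TR-FRET with Eu-cAMP and labeled anti-cAMP, 671 nm | replication = singlicate | timing = compound 30 min, challenge 1 h, detection 1 h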
AHR act = activates the human aryl hydrocarbon receptor. P35869. AHR-responsive luciferase reporter cells, luminescence. AID 2796. hit rate 2.5% among 320,000. activation, % at 5 µM; in the data active = activation above about 47%
Target sequence (P35869 whole entry, looked up): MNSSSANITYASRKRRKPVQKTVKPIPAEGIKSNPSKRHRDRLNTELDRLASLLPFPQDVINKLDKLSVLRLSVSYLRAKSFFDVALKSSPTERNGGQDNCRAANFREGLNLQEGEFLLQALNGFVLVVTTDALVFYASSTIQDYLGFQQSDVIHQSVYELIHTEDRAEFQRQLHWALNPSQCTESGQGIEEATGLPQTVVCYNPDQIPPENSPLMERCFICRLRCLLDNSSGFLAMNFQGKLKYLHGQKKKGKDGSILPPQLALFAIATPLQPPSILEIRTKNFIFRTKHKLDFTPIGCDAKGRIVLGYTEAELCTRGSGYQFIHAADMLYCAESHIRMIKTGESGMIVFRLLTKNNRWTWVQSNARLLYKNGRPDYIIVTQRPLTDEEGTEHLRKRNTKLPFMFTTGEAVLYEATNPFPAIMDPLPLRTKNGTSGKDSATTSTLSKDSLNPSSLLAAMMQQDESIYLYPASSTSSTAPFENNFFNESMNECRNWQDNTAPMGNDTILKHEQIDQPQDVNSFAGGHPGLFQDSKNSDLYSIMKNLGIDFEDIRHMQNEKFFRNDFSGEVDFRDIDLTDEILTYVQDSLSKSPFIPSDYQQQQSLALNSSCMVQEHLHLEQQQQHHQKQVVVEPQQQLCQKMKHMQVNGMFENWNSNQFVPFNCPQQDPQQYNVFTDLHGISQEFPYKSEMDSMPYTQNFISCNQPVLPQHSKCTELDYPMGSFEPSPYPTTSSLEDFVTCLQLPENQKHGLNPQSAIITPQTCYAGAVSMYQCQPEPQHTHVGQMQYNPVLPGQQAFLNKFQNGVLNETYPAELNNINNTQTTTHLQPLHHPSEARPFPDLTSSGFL
MC4R barr agon = activates human MC4R beta-arrestin recruitment. P32245. U2OS MC4R beta-arrestin complementation, luminescence; percent of melanotan II response, DMSO zero. activation, % at 8.9 µM. hit rate 0.98% among 360,000. AID 540308;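 active = activation above a per-plate cutoff, the mean activation of sample wells on that plate plus 3 SD, cut at about 8% in these data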
Large screens that a line does not name were inactive.

CC1=C(C(=O)N(C)C)CC(CC(=O)NCc2cccc3ccccc23)C(=O)N1Cc1ccccc1 (centres undefined)	none (no result: AHR act)
CCOC(=O)c1[nH]c2cc3c(cc2c1NC(=O)CN1CCCC1)OCO3	AHR act 58.3
CCCOc1ccc(-c2nc(C#N)c(NCCCn3ccnc3)o2)cc1	none
CC(C)Oc1ccc2c(c1)OC(c1ccccc1)(C(F)(F)F)NC2=O (centres undefined)	MC4R barr agon 8.5
Cc1ccc(S(=O)(=O)N(C)c2c(C)ccc(S(=O)(=O)N3CCN(C)CC3)c2C)cc1	none
COc1ccccc1N(CC(=O)NCc1ccccc1C)S(=O)(=O)c1ccc(C)cc1	none
CCn1c2ccccc2c2cc([N+](=O)[O-])ccc21	none
CCCn1c(=O)[nH]c(=O)c2c1nc(-c1ccc(C#N)cc1)n2CCOC	none
CC1CCN(CCNC(=O)c2ccc3c(=O)n(Cc4ccc(Cl)cc4)c(=S)[nH]c3c2)CC1	MC4R barr agon 9.9
O=C(CCl)N=c1sccn1Cc1ccccc1Cl	MC4R barr agon 24
Cc1cccc(NC(=O)c2cc(Cl)nc3ccccc23)c1	AHR act 61.7
CCn1c2ccc(OC)cc2c2nc3ccccc3nc21	none (no result: GAA850 FXN act, m5-HT2A agonist, MC4R antagonist, MC4R barr agon)
O=C(NC1CCCCC1)C1c2ccccc2OCC(=O)N1CCc1c[nH]c2ccccc12 (centres undefined)	none (no result: GAA850 FXN act, MC4R antagonist, AHR act, MC4R barr agon)
CCNc1sc(C(=O)c2cccs2)c(N)c1-c1nc2ccccc2s1	AHR act 55.1
Fc1ccc(-c2csc(/C=C/c3ccc4c(c3)OCO4)n2)cc1	AHR act 82.0
COc1ccc(-c2ccc(C(=O)Nc3cccc(Oc4ccccc4)c3)c3occc23)c(C)c1	none (no result: AHR act)
CCN(CC(=O)Nc1ccc(OC)cc1)C(=O)c1ccc(OCc2c(C)noc2C)cc1	none (no result: AHR act)
CN(/N=C/c1cc(Cl)ccc1O)C1=NS(=O)(=O)c2ccccc21	none
O=C(O)C(=O)/C(=C\c1ccccc1)c1ccc2ccccc2n1	AHR act 47.6
COc1ccc(CC(=O)OCC(=O)N2N=C(c3ccccc3)CC2c2ccc(OC)cc2)cc1 (centres undefined)	none
COc1ccc([N+](=O)[O-])cc1NC(=O)c1cncc(Br)c1	AHR act 70.0
CC1(c2ccc3ccccc3c2)NC(=O)N(CC(=O)Nc2cccc(S(=O)(=O)N3CCOCC3)c2)C1=O (centres undefined)	AHR act 49
Cn1c(CCN2CCN(c3ccccn3)CC2)nc2cc(NS(=O)(=O)c3ccc(Cl)cc3)ccc21	none
O=c1c2ccccc2oc2ccccc12	none (no result: AHR act)
CCOC(=O)c1c(C)[nH]c(C(=O)COC(=O)c2ccc(N3CCCC3=O)cc2)c1C	none
O=C(CCl)N=c1sccn1Cc1ccc(Cl)cc1Cl	MC4R barr agon 12
COc1ccc(/C=C/C(=O)NC(=S)Nc2ccccc2)cc1OC	MC4R barr agon 9.1
S=C(NC1CCCC1)N1CCN(c2ccccn2)CC1	AHR act 57
COc1cc(NC(=O)C/C(C)=N/NC(=O)c2cccs2)c(OC)cc1Cl	AHR act 63.9
COc1ccc(/C=N/NC(=O)CN2CCSCC2)cc1C	none
CCOC(=O)c1sc(N)c(C#N)c1CSc1nc2ccc(C)cc2[nH]1	AHR act 70.1
Cc1ccc(Nc2nc(C)nc3c2oc2ccccc23)cc1	AHR act 61
C=CCc1cc(C)cc(C)c1OCCn1cncn1	AHR act 59.5
CC1CC(C)CN(C(=O)CN2C(=O)NC3(CCCCCC3)C2=O)C1 (centres undefined)	none
CN(C)C(=O)c1ccccc1NC(=O)Cc1cccc2ccccc12	none
COCCN(C(=O)COC(=O)c1ccc(Br)o1)c1c(N)n(Cc2ccccc2)c(=O)[nH]c1=O	none (no result: AHR act)
CC(C)Cc1nnc(NC(=O)C2CCCN(C(=O)c3ccc(Cl)cc3)C2)s1 (centres undefined)	none (no result: AHR act)
Cc1cc(C)c(S(=O)(=O)/N=C2/C=C(Sc3ncn[nH]3)C(=O)c3ccccc32)cc1C	MC4R antagonist 62
CC(=O)c1ccc(NC(=O)CN2CCOCC2)cc1	none
c1cc2c3c(cccc3c1)NC1(CCC3(CC1)Nc1cccc4cccc(c14)N3)N2	AHR act 49
S=c1nc(Cc2ccc(Cl)cc2)[nH]c2ccccc12	MC4R barr agon 8.9
CCN(CC)S(=O)(=O)c1ccc(N2CCOCC2)c(NC(=O)c2nn(C(C)C)c(=O)c3ccccc23)c1	none (no result: AHR act)
CN(C)c1ccc(C=O)c(Oc2ccccc2)c1	none (no result: AHR act)
O=C(Nc1ccc(Cl)c(NC(=O)c2cccs2)c1)c1ccco1	AHR act 74.8
Cc1nc(-c2ccccn2)sc1C(=O)Nc1ccc(F)cc1	AHR act 118
N#Cc1cn(CCOc2ccccc2F)c2ccccc12	AHR act 49
CN(C)CCn1c2ccccc2c2nc3ccc([N+](=O)[O-])cc3cc21	MC4R barr agon 8.3
O=C(NNC(=O)c1cccnc1)Nc1ccc(Cl)c(Cl)c1	none
O=C(COc1ccc(Cl)cc1Cl)NN1C(=O)C2C3C=CC([C@@H]2C1=O)C31CC1 (some centres undefined)	none
Cc1cccc(N(Cc2cc3ccccc3[nH]c2=O)S(=O)(=O)c2ccccc2)c1	none
Cc1cc(C(=O)Nc2sc3c(c2C#N)CCC(C)C3)cs1 (centres undefined)	MC4R barr agon 8.3
NC(=O)c1oc2ccccc2c1NC(=O)c1ccccc1	AHR act 68.8
CC1CCN(Cc2c(C(=O)N/N=C/c3ccc(C(F)(F)F)cc3)nnn2-c2nonc2N)CC1	MC4R barr agon 24.2
O=C(COC(=O)c1ccc(F)cc1Cl)NC1CC1	none (no result: AHR act)
S=c1[nH]nc(-c2cc(-c3ccccc3)n[nH]2)n1/N=C/c1ccccc1	none
C/C(=N\Nc1ccccn1)c1ccc(C(C)C)cc1	none
Cc1cnc(NC(=O)c2cc3c(C)nn(-c4ccccc4)c3s2)s1	AHR act 60.7
CC(Oc1ccccc1)C(=O)N=Nc1c(O)[nH]c2ccc([N+](=O)[O-])cc12 (centres undefined)	AHR act 63
CCC1(c2ccc(F)cc2)NC(=O)N(CC(=O)N2c3ccccc3CC2C)C1=O (centres undefined)	none
Cc1ccccc1OCc1nc(C#N)c(N2CCCC2)o1	none
O=C(NCCc1c[nH]c2ccccc12)c1cc(Cl)c2c(c1)OCO2	AHR act 48
Cc1c(C(=O)N2CCCC(C)(C(=O)NS(=O)(=O)C3CC3)C2)oc2ccccc12 (centres undefined)	none (no result: AHR act)
Cn1c(=N)n(CC(=O)c2ccc(Cl)c(Cl)c2)c2ccccc21	AHR act 54
O=C(Nc1ccc2c(c1)OCCO2)c1ccc(Br)s1	none
Cc1ccc(OCCCC(=O)NNC(=O)c2ccccn2)cc1	none
COc1ccc(C(CC(=O)c2ccc3c(c2)OCO3)C(=O)O)cc1OC (centres undefined)	none (no result: AHR act)
Cc1cc(C(=O)NNC(=O)c2sccc2C)c(C)o1	none
O=C(O)c1ccc(S(=O)(=O)/N=C2\C=C(Nc3ccccc3F)C(=O)c3ccccc32)cc1	AHR act 70
CC(C)(C)c1ccc(-c2nc(C#N)c(NCCCn3ccnc3)o2)cc1	none
Cc1nc(Nc2ccc3c(c2)OCO3)c2oc3ccccc3c2n1	AHR act 65
CCC(=O)Nc1ccc(/C(C)=N\NC(=O)c2ccc(C)s2)cc1	AHR act 54.0
O=C(Nc1ccc(C(F)(F)F)cc1)c1ccccc1-n1cnnn1	none
